Data taken from the EternaBench riboswitch data.

Tested on: MS2 coat protein
Assay: apparent Kd, MS2 coat protein; higher = weaker binding; RNA-MaP array; FMN 200 µM where present
Outline: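 Green signal from SNAP-549-labelled MS2 coat protein was normalised to red-channel RNA signal and to the median Fmax of control clusters. The protein was titrated from 0.7 or 1.5 nM, doubling to 3 µM, without and then with constant ligand, over designs transcribed by stalled E. coli RNA polymerase on Illumina sequencing-chip clusters, in 100 mM Tris-HCl pH 7.5, 80 mM KCl, 4 mM MgCl2, BSA, DTT, yeast tRNA and Tween-20. The apparent Kd is the median of filtered per-cluster binding-curve fits.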

[1] = designed as: OFF switch for flavin mononucleotide, no ligand
[2] = ligand present: flavin mononucleotide, designed as: OFF switch for flavin mononucleotide
[3] = designed as: ON switch for flavin mononucleotide, no ligand
[4] = ligand present: flavin mononucleotide, designed as: ON switch for flavin mononucleotide

Sequence | apparent Kd [1] [nM] | apparent Kd [2] [nM] | apparent Kd [3] [nM] | apparent Kd [4] [nM]
AAAGCAACAUGAGGAUCACCCAUGUAGGAUAUCGCUAUUGUAAUCAUGAAACAUGAUUACAAUAGCGAGAAGGACAUAUGCAAA | 11.3 | 12.9 |  | 
CAGGUAGACUGAGGAUAUACAGACCUAGUCUAUCUAGGUCAAUUCCUUACAUGAGGAUCACCCAUGUAGAAGGCAGUCUGCCUG | 18.7 | 38.8 |  | 
AUCUAUCAUGUAGGAUAUGCGUGGCGAAGCUAUGCAGAAGGACAUGAGGAUCACCCAUGUCUUUCUGUCUGCGGACGGACAGGA | 23.6 | 72.7 |  | 
GUAUUUGAAGUAAGGAUAUGCCUCUGGAAACGGAGGUAGAAGGUACAUGAGGAUCACCCAUGUUUCUCUCUUGG | 16.9 | 27.3 |  | 
UGCUACAUGAGGAUCACCCAUGUAAUGUGGGAAUCGUUAGGACAGGAUAUGAUUGUAUUGUUUUUUCAGAAGGGUCAUUACUUU | 302 | 303 |  | 
UCUCUUCUGUAGAAGGCCCAACUUGUGAAGGCAACGAUGCUAUAGAAGUAGGGAGGAUAUACAUGAGGAUCACCCAUGUAGGAA | 9.28 | 13.4 |  | 
AAGAACUGAGGAUAUGCAAAAGGGAAAGCUGAUCCUCAUCUACAUGAGGAUCACCCAUGUAGAAGGCGGGAAAU | 49.4 | 50.5 |  | 
UAUUCACAUGAGGAUCACCCAUGUAGAAGGCCGAGCCUGGCCACGGUUACAAGCCGUGGAGAGCCGGAGGAUAUACAGCUGGUG | 140 | 27.8 |  | 
UGGUUGGGAGGAUAUCCAAUAUAUGACAUGAGGAUCACCCAUGUUUCCACUCGUACCUCCGGAGAAGGCCCUUCCU | 22.8 | 21.6 |  | 
GGGCUGUCAGGAUAUCUCGGGCUCGGGUAAAUCUGGGUCUGGGAGAAGGGACAUGAGGAUCACCCAUGUGGCCC | 34.3 | 37.9 |  | 
CAGUACUGAGGAUAUACAUGAGGAUCACCCAUGUGUUCCUGCUAGGAUAUUAGCAAAAGUAGAAGGCAGAAGGGAAUGUGCCUA | 6.93 | 6.73 |  | 
UACCAAUUUUUGGUAUUACACUAUGAGGAUAUCAUAUAUGAAUACAUGAGGAUCACCCAUGUGUGUGAGAAGGCAUAAUUUAUA |  |  | 28.1 | 10.5
UUGGAUGUCGUAGGAUAUGUAGGAUAUUCCUACAUGAGGAUCACCCAUGUUGACAUGGAAGAAGGACAGAAGGACGAUGUCCAU |  |  | 209 | 5.03
CCCUAGGUAGGAUAUACUUGGGCUCGGCUGAUGUGCCUAAAACAUGAGGAUCACCCAUGUAGAAGGACUAAGGC | 12.4 | 10.8 |  | 
GGAUAUAUUACAUGAGGAUCACCCAUGUCAGAAAGGGUAAUCAGAAGGUACUAUUAGAGAAAGAGUAAGGAUAUGAUUAUAUCC |  |  | 630 | 147
UAUAUAUAGUAAGGAUAUGUAUUAAUUUUACAAACAGAAGGUACUGACAUGAGGAUCACCCAUGUUUUAGUGUGGGCAUGUAGA | 59.9 | 72.6 |  | 
AGCUAAAACGAAGGAUAUACAAACAUGAGGAUCACCCAUGUAUACAUGAUUUAUUGUGAUCACAUGUAGAAGGUCGUACUAACA |  |  | 958 | 225
GGAGCUCCUGACAUGAGGAUCACCCAUGUUCAAUUAUUAAAUCAGGAUAUCGUCUCGAAACGAGACGAGAAGGGAUAUGCUCCU |  |  | 5.89 | 6.2
GUAGUGUAGUGAGGAUAUACGAGAUCGAUAGAUCGGCGAUCCAAUAAUACAUGAGGAUCACCCAUGUAGAAGGCACUUCACUAC | 7.26 | 98.8 |  | 
CUCAUGUGAGGAUAUGUGAUCAACCUUCUGUAUAGAUGAUUACAGAAGGCACAUGAGGAUCACCCAUGUAGAUC | 106 | 125 |  | 
AAAGACAGACAUGAGGAUCACCCAUGUUACGAAGAUACUGGGAGAAGGGCGAUUGCAAAGCAAUCGCAGGAUAUUCGUAUUGUC |  |  | 25.8 | 13.2
AAAAGACAUGAGGAUCACCCAUGUCAAGACGUGGGAGGAUAUGUAUGGAAACCAGACUGUACAGAAGGCCUCUGUC |  |  | 57 | 70.5
CUGUUCAGUGUAGGAUAUGCAUAUUCCCAUUAUGCAGAAGGACAUGAGGAUCACCCAUGUAUGUUAUUAUCAUGUGUUACAUGC | 33.6 | 124 |  | 
CUAGUAUAUCAGGAUAUGAUUUUGUGUAGUUGGUCAGAAGGGAUGACAUGAGGAUCACCCAUGUUAAGGAGUGA | 122 | 146 |  | 
GCGUAAGUCACAGGAUAUCCAACAUGAGGAUCACCCAUGUAAAAGUGCCGCAUUAGAAUGCGACUGGAGAAGGGUGAUUCGUCG |  |  | 51.3 | 23.4
CCUGUGUGAGGAUAUGGUGUUGGCAAAAAGGAAUAGCUCCUCCAGAAGGCACAUGAGGAUCACCCAUGUCGUGG | 15.2 | 36 |  | 
GGGUUUGGUGUGAGGAUAUCGGGCCCGAAAGGGUUUGAGAAGGCACAUGAGGAUCACCCAUGUAAGCCGGGCCC | 22.8 | 17.2 |  | 
UAGCAGUGCGGGUAGGAUAUGUAGGGUGGUACAUGAGGAUCACCCAUGUAUCCACCCUUCGACCGGCAGAAGGGCCUGUCACUGC |  |  | 22 | 22.6
